The full list was thinned out, with hits kept by preference.
XBP1 UPR activ – adaptive UPR (XBP1) activation. CHO-XBP1 luciferase reporter, IRE1-XBP1 UPR activation, luminescence; percent of tunicamycin response, DMSO as zero. activation, % at 20 µM. hit rate 0.33% among 330,000. AID 463104;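 active = versus positive control, 20 µM dose yields 30% or more activation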;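 note: 100% = tunicamycin at 10 µg/mL and 0% = DMSO only wells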
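Material: CHO cell line with stable XBP1 luciferase reporter; buffer or medium: F12 medium containing 10% fetal bovine serum; compound: single point, 20 µM final compound, 1% DMSO; incubation: 6 h treatment, 37 °C; measured by: glow luminescence from Steady-Glo reagent; evaluation: activation, % of tunicamycin; control set: tunicamycin high, DMSO low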
CHOP inh – inhibitors of CHOP induction in ER stress response | inhibition, % at 10 µM | CHO-K1 CHOP-promoter luciferase, tunicamycin-induced, 15-18 h | hit rate 3.8% among 220,000 | AID 2732;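 active = compounds that reduced the stress-induced luciferase reporter signal by more than about 70% of percent inhibition, limit read from the data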;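 note: 0% = tunicamycin plus vehicle and 100% = wells without tunicamycin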
UPR CHOP act – apoptotic UPR (CHOP) activation; CHO-CHOP luciferase reporter, luminescence; percent of tunicamycin response over DMSO baseline; activation, % at 10 µM; hit rate 0.34% among 330,000;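 active = at 10 µM dose, activation of 40% or more, normalized to positive control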;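 note: 100% = tunicamycin at 10 µg/mL and 0% = DMSO alone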
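measured by = luciferase luminescence | assay system = CHO-CHOP cells, stable luciferase reporter of PERK-eIF2a-CHOP signalling | amount = 500 reporter cells seeded per well | timing = 6 h compound exposure at 37 °C after overnight seeding | controls = positive tunicamycin 10 µg/mL, negative DMSO alone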
A1 inh – inhibitors of the anti-apoptotic protein A1, read as caspase activation. hit rate 0.066% among 330,000. caspase activation, % (concentration not given with the values). MEF A1-2A-BIM cells, Caspase-Glo 3/7 luminescence, 3 h; percent of clofoctol response, vehicle zero;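 active = over half of replicate activation scores above 10%, or exactly half above 10 with the replicate mean above 10; inconclusive = replicate mean below 10 yet half the replicates above 10; inactive = over half of replicates below 10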
CHOP inh conf – confirmation of CHOP induction inhibitors. shares compounds with CHOP inh. CHO-CHOP promoter luciferase reporter, tunicamycin-induced, luminescence. inhibition, % at 10 µM. hit rate 45% among 2,100. AID 504437;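 active = mean of three repeat readings of reporter signal inhibition above a set limit, cut at about 70% in these data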;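 note: 0% = tunicamycin plus vehicle and 100% = wells lacking tunicamycin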
* = called active by the depositor; ? = inconclusive; nt = not tested or not shown.

SMILES	XBP1 UPR activ	CHOP inh	UPR CHOP act	A1 inh	CHOP inh conf
CCCCC(CC)Cn1c(N)c(C#N)c2nc3ccccc3nc21 (configuration not stated)	-2	101*	1	0	133*
Cc1ccc2c(c1)c1c(n2CC(O)Cn2c(C)nc3ccccc32)CCCC1 (configuration not stated)	-1	98*	-1	1	82*
O=C(CCCOc1ccc(Cl)cc1Cl)N/N=C/c1ccc(Cl)cc1	-1	57	1	0	nt
CCOc1ccc(-n2c(SC)nc3c(c2=O)SCC3)cc1	0	37	3	0	nt
COc1cc(/C=N/N2CCN(C3c4ccccc4-c4ccccc43)CC2)ccc1O	-3	106*	0	0	38
CCOC(=O)c1c(-c2ccccc2)oc2ccc(O)cc12	1	nt	0	1	nt
CC(=O)N1N=C(c2ccc(Cl)cc2)OC1c1ccc(C(C)C)cc1 (configuration not stated)	2	12	4	-1	nt
Cc1ccc(Nc2nc(N)c([N+](=O)[O-])c(N3CCCC(C)C3)n2)cc1C (configuration not stated)	3	101*	1	-1	64
CCOc1ccc(/C=N/Nc2ccc(C(F)(F)F)cc2[N+](=O)[O-])cc1O	1	-18	2	0	nt
CC(C)(C)N=C1NN=C(c2ccc(S(=O)(=O)N3CCCCC3)cc2)CS1	-1	nt	-1	0	nt
Cc1cc(O)c(NC(=S)NC(=O)c2ccc(-c3ccc(Cl)cc3)o2)cc1C	-3	105*	2	0	113*
O=C(Nc1cccc(C(F)(F)F)c1)NC1CCN(S(=O)(=O)c2ccc(F)cc2)CC1	-4	100*	-2	2	94*
Cc1cc(NCCCN)nc(-c2ccccc2O)n1	-1	101*	-2	0	-10
CCOC(=O)c1cc2c(ccn2C)n1CC(=O)N1CCCC(C)C1 (configuration not stated)	-1	9	1	1	nt
C/C(=N\N=C(/N)SC1CC(=O)N(c2ccc(Cl)c(Cl)c2)C1=O)c1cccs1 (configuration not stated)	0	110*	0	-1	19
Cc1cc2c(cc1C)CSC(c1c(O)ccc3ccccc13)SC2	13	112*	-1	0	116*
O=C(CCCN1C(=O)/C(=C/c2ccccc2Cl)SC1=S)NNC(=O)c1cccnc1	-5	53	-2	-1	nt
CC(=O)NC(=O)NC1CSCC1OC(C)=O (configuration not stated)	-1	31	-1	-1	nt
Cc1cc(C(=O)Nc2c(C)nn(Cc3c(Cl)cccc3Cl)c2C)no1	0	6	0	1	nt
Cc1ccc(C(=O)CN2/C(=C(\O)c3ccccc3)C(=O)c3ccccc3S2(=O)=O)c(C)c1	5	106*	-1	0	28
Cc1ccc(-c2nc(-c3ccccn3)no2)cc1	-10	nt	-10	-9	124*
CCn1c(=O)cc(OCC(=O)N2CCN(c3cccc(C(F)(F)F)c3)CC2)c2ccccc21	4	50	-2	-1	nt
O=C(Nc1cc(Cl)ccc1N1CCOCC1)c1ccncc1	-2	nt	-1	2	nt
CCC(C)(C)NC(=O)CN(C(=O)CCC(=O)Nc1ccccn1)c1ccc2c(c1)OCO2	1	nt	1	0	nt
Cc1cccc(C(=O)Nc2ccccc2C(=O)OCC(=O)Nc2ccc(C#N)cc2)c1	3	16	3	-4	nt
SMILES	XBP1 UPR activ	CHOP inh	UPR CHOP act	A1 inh	CHOP inh conf
C=CCN1C=C2C(=O)C(C)(OC(=O)c3ccc(OC)cc3)C(=O)C(c3ccco3)=C2C=C1CCCC (configuration not stated)	2	-7	-1	-1	nt
CCc1nnc(NC(=O)Cn2c(=O)oc3ccccc32)s1	-2	-7	-3	1	nt
CC1(C)Oc2ccc3ccc(=O)oc3c2/C(=C/Nc2cccc(O)c2)C1=O	0	106*	1	0	1
COc1ccc(S(=O)(=O)NCCSc2ccc(C)cc2)cc1OC	-2	36	0	0	nt
C/C(=C\C1CCCCC1)C(NC(=O)c1ccc(C(F)(F)F)cc1)c1ccc(-c2ccccc2)cc1 (configuration not stated)	-3	nt	0	0	nt
CN1C(c2ccccc2)CC(=NO)CC1c1ccccc1 (configuration not stated)	-3	nt	-1	0	nt
COc1ccc(NC(=O)NC2(C(=O)N3CCN4CCCC4C3)CCCCC2)cc1 (configuration not stated)	0	nt	-1	0	nt
Cc1ccc(N=Nc2[nH]c3ccccc3c2O)cc1	0	-20	1	-2	nt
O=C(O)CCN1C(=O)/C(=C/c2cn(-c3ccccc3)nc2-c2cccs2)SC1=S	-2	102*	-1	nt	-4
Cc1nn(Cc2ccc(Cl)cc2)c(C)c1NC(=O)c1cc(-c2ccc3c(c2)OCO3)on1	-3	102*	0	2	62
Cc1ccc(CN2CCC(c3cc(-c4cccs4)n[nH]3)CC2)cc1	-6	22	-1	0	nt
O=C(COC(=O)c1ccccc1NC(=O)c1ccco1)NC1CCCCC1	3	12	1	-1	nt
CN(C)c1ccc(/C=C2\SC(=O)N(CCc3nnc(N)s3)C2=O)cc1	-8	100*	-9	1	127*
CC(C)(C)C1C/C(=C/c2ccccn2)C(=O)/C(=C/c2ccccn2)C1 (configuration not stated)	-7	109*	-9	?	137*
Cc1ccc(Sc2ccc(/C=N/O)cc2[N+](=O)[O-])cc1	-1	101*	-2	2	20
CCC(C)NC(=O)C1CCN(S(=O)(=O)c2cc([N+](=O)[O-])ccc2Cl)CC1 (configuration not stated)	1	2	-2	0	nt
O=C1C=C(O)CC(c2ccco2)C1 (configuration not stated)	-6	11	0	1	nt
NC(=O)NOCc1c(F)cccc1Cl	-2	-29	0	1	nt
CC/C(=N\Nc1ccccc1[N+](=O)[O-])c1ccc(O)cc1	-1	100*	2	1	26
Cn1c(=O)c([N+](=O)[O-])c(-n2ccnc2)c2ccccc21	-2	103*	15	1	-90
C(=N\Nc1nc(N2CCCCC2)nc(N2CCCCC2)n1)/c1c[nH]c2ccccc12	1	101*	6	0	42
Cc1cccc(NC(=O)NCc2ccc3c(c2)cc(C)n3C)c1	-1	106*	2	1	27
CCCNC(=O)COC(=O)c1ccccc1C(=O)c1ccc(Cl)c([N+](=O)[O-])c1	-4	102*	25	0	-19
O=c1[nH]sc2ccccc12	nt	97*	nt	nt	-63
CN1CCN(c2ccc(Cl)cc2NC(=O)c2ccc(=O)n(C)n2)CC1	-2	-20	0	0	nt
O=Cc1s/c(=N\S(=O)(=O)c2ccccc2)n(CCCCl)c1Cl	nt	107*	nt	nt	112*
O=C(CC1S/C(=N/N=C/c2cccs2)NC1=O)Nc1ccc(Cl)c(Cl)c1 (configuration not stated)	0	104*	3	0	57
COc1coc(C(O)CN)cc1=O (configuration not stated)	-1	-4	1	1	nt
C=CCNc1nc(C2(C)CC3(CC(C)(C)OC3=O)C(=O)O2)cs1 (configuration not stated)	-4	32	-2	-2	nt
CC(=NCCc1c(C)[nH]c2ccc(C)cc12)C1=C(O)CC(c2ccccc2)CC1=O (configuration not stated)	-1	56	2	1	nt

Source: PubChem BioAssay
